The results in this text go back to ChEMBL document CHEMBL2150893, “Synthesis of β-ionone derived chalcones as potent antimicrobial agents” (2012).

A word on the MIC: it is the lowest concentration found to suppress growth. A lower MIC goes with inhibition by little substance.

≈ marks a conversion by molar mass, not a printed value. Calls of active or inactive are those of the source. The calls are words filed in the database; no cut-off is given here.

One experiment has as its system Bacillus subtilis. The experiment is described as follows: Antibacterial activity against Bacillus subtilis MTCC 2451 after 24 hrs by serial dilution method. The format is functional. The note with it: MTCC 2451, 24 h. The essentials:
(§1)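 Serial tube dilution MIC. Strains were grown in nutrient broth to an OD600 of 0.4-0.6. Compounds were tested at 0.78, 1.56, 3.12, 6.25, 12.5, 25 and 50 µg/ml, each in a separate tube containing 5 ml nutrient broth plus 1 ml compound solution. Tubes were incubated 24 h with shaking at 180 rpm. Growth was followed by optical density at 600 nm.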

A short description of experiment [1]: Antifungal activity against Cryptococcus gastricus MTCC 1715 after 24 hrs by serial dilution method. The class given is functional. The note with it: Goffeauzyma gastrica. Put shortly: (§2)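 Fungal MIC by serial tube dilution. Dilutions of test compounds (1.9–500 µg/ml) were made from stock solution. Each tube held 1 ml nutrient broth and received 20 µl of standard strain culture.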

A further experiment concerns Staphylococcus aureus. The experiment is described as follows: Antibacterial activity against Staphylococcus aureus MTCC 96 after 24 hrs by serial dilution method. The format is functional. The note with it: MTCC 96, 24 h. Put shortly:
as §1

The next experiment concerns Escherichia coli. The experiment is described as follows: Antibacterial activity against Escherichia coli MTCC 82 after 24 hrs by serial dilution method. The format is functional. The note with it: MTCC 82, 24 h. Put shortly:
as §1

A further experiment deals with Pseudomonas aeruginosa. The experiment is described as follows: Antibacterial activity against Pseudomonas aeruginosa MTCC 2642 after 24 hrs by serial dilution method. The class given is functional. The note with it: MTCC 2642, 24 h. Put shortly: as §1
A further experiment deals with Salmonella typhi. The experiment is described as follows: Antibacterial activity against Salmonella typhi after 24 hrs by serial dilution method. The format is functional, Salmonella enterica subsp. enterica serovar Typhi. To be noted: Salmonella enterica. The essentials:
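Serial tube dilution MIC in nutrient broth. Bacteria were grown until OD600 reached 0.4-0.6. Tubes held 5 ml broth plus 1 ml compound at 0.78, 1.56, 3.12, 6.25, 12.5, 25 or 50 µg/ml and were shaken at 180 rpm for 24 h. Initial medium OD was read at 600 nm.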

The next experiment relates to Klebsiella pneumoniae. The experiment in a line: Antibacterial activity against Klebsiella pneumoniae MTCC 530 after 24 hrs by serial dilution method. The format is functional, organism-based.
The subject of another experiment is Aspergillus niger. The experiment is described as follows: Antifungal activity against Aspergillus niger MTCC 1344 after 24 hrs by serial dilution method. The class given is functional. To be noted: MTCC 1344, 24 h. Put shortly: as §2
For another experiment, the system named is Saccharomyces cerevisiae. The experiment in a line: Antifungal activity against Saccharomyces cerevisiae MTCC 172 after 24 hrs by serial dilution method. The class given is functional. To be noted: MTCC 172, 24 h. Put shortly:
as §2

In another experiment the test system is Candida albicans. The experiment in a line: Antifungal activity against Candida albicans MTCC 3018 after 24 hrs by serial dilution method. The class given is functional. To be noted: MTCC 3018, 24 h. Put shortly:
as §2

For a further experiment, the system named is Nannizzia gypsea. The experiment is described as follows: Antifungal activity against Microsporum gypseum MTCC 4490 after 24 hrs by serial dilution method. The format is functional. The note with it: MTCC 4490, 24 h. Put shortly:
as §2

On to `CC1=C(/C=C/C(=O)/C=C/c2cccnc2)C(C)(C)CCC1`, for which the MIC against Bacillus subtilis was 6.25 mg/L (≈ 22.2 µM); in experiment [1], above 100 mg/L; in the experiment with Staphylococcus aureus, 6.25 mg/L (≈ 22.2 µM); with Escherichia coli, 12.5 mg/L (≈ 44.4 µM); in the experiment on Pseudomonas aeruginosa it was 12.5 mg/L (≈ 44.4 µM); in the experiment on Salmonella typhi, above 100 mg/L. Also, the MIC was 3.9 mg/L (≈ 13.9 µM) in the experiment on Aspergillus niger, 10.5 mg/L (≈ 37.3 µM) in the experiment on Saccharomyces cerevisiae, 35 mg/L (≈ 124 µM) with Candida albicans and above 100 mg/L against Nannizzia gypsea. Moreover, the outcome in the experiment with Klebsiella pneumoniae was inactive.
Regarding `CC1=C(/C=C/C(=O)/C=C/c2ccccc2)C(C)(C)CCC1`, the MIC in the experiment with Bacillus subtilis was 3.12 mg/L (≈ 11.1 µM); in [1], 78 mg/L (≈ 278 µM); in the experiment with Staphylococcus aureus, 3.12 mg/L (≈ 11.1 µM); with Escherichia coli it was 1.56 mg/L (≈ 5.56 µM); in the experiment with Pseudomonas aeruginosa, 12.5 mg/L (≈ 44.6 µM); with Salmonella typhi, 12.5 mg/L (≈ 44.6 µM). Also, the MIC was above 100 mg/L in the experiment with Aspergillus niger, 61.5 mg/L (≈ 219 µM) with Saccharomyces cerevisiae, above 100 mg/L against Candida albicans and above 100 mg/L in the experiment with Nannizzia gypsea. In the experiment with Klebsiella pneumoniae, the result was inactive.
